Results taken from ChEMBL document CHEMBL3745677, “Discovery of 6-(4-{[5-Cyclopropyl-3-(2,6-dichlorophenyl)isoxazol-4-yl]methoxy}piperidin-1-yl)-1-methyl-1H-indole-3-carboxylic Acid: A Novel FXR Agonist for the Treatment of Dyslipidemia” (J Med Chem, 2015).

Assays:
[1] = Initial plasma concentration in Sprague-Dawley rat at 1 mg/kg, iv by LC-MS/MS analysis; type: ADME, organism-based
Procedure, shortened: (§1)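 Intravenous dose given in 5% Solutol / 5% EtOH in saline (1 mg/kg rat and dog, 0.91 mpk monkey). Plasma samples collected and analyzed by LC-MS/MS; parameters reported as mean ± SD, N=2-3.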

[2] = Cmax in Sprague-Dawley rat at 3 mg/kg, po by LC-MS/MS analysis; type: ADME, organism-based; parameters: dose 3 mg/kg, route oral; conditions: in vivo
Procedure, shortened: (§2)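 Sprague Dawley rats, Beagle dogs and Cynomolgus monkeys were dosed IV at 1 mg/kg (rat, dog) or 0.91 mpk (monkey) in 5% Solutol/5% EtOH in saline. Oral/nasogastric dosing was 3 mpk in 1.0% CMC/0.25% PS80/0.05% antifoam in purified water. Samples were processed to plasma and analysed by LC-MS/MS; values are mean ± SD, N=2-3.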

Mus musculus [3] = test: Antidyslipidemic activity in western-diet fed mouse expressing LDL-receptor (-/-) assessed as decrease in total cholesterol level at 30 mg/kg qd for a week administered via gavage […]; type: functional; conditions: po
Procedure, shortened: (§3)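 Male LDLR null mice, six per group, were gavaged once daily for one week with compound (in situ sodium salt) or vehicle (5% Solutol, 5% EtOH, 1% wt/v CMC) at 5 mL/kg. On day 7 they were bled by cardiac puncture under CO2 anaesthesia. Serum cholesterol and triglycerides were measured enzymatically on a clinical chemistry analyser (mean ± SD, n=6). ED50 was obtained by nonlinear regression.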

[4] = Terminal half life in beagle dog at 3 mg/kg, po by LC-MS/MS analysis; type: ADME, organism-based, Canis lupus familiaris; conditions: in vivo, read-out: beta t1/2 (converted)
Procedure, shortened: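 Oral/nasogastric dosing at 3 mpk in 1.0% CMC/0.25% PS80/0.05% antifoam in purified water. Plasma samples collected and analyzed by LC-MS/MS; parameters reported as mean ± SD, N=2-3.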

[5] = AUC (0 to 24 hrs) in beagle dog at 1 mg/kg, iv by LC-MS/MS analysis; type: ADME, organism-based, Canis lupus familiaris; parameters: time < 24 hr, dose 1 mg/kg, route intravenous; conditions: in vivo; procedure, shortened: as §2
Rattus norvegicus [6] = test: Antidyslipidemic activity in ZDF rat assessed as HDL level at 10 mg/kg for 9 days by FPLC analysis (reference value: 48.3 mg/dL); type: functional, Zucker
Mus musculus [7] = test: Antidyslipidemic activity in western-diet fed mouse expressing LDL-receptor (-/-) assessed as decrease in low density lipoprotein level at 1 mg/kg qd for a week administered via gavage by FPLC analysis; type: functional; conditions: po
Procedure, shortened: (§4)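 LDLR null male mice, six per group, were dosed by gavage once daily for one week (vehicle 5% Solutol, 5% EtOH, 1% wt/v CMC; 5 mL/kg). Serum was collected by cardiac puncture on day 7 under CO2 anaesthesia. Pooled serum from each treatment group was fractionated by FPLC to quantify VLDL and LDL.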

Mus musculus [8] = test: Antidyslipidemic activity in western-diet fed mouse expressing LDL-receptor (-/-) assessed as decrease in triglyceride level at 30 mg/kg qd for a week administered via gavage […]; type: functional; conditions: po; procedure, shortened: as §3
Mus musculus [9] = test: Antidyslipidemic activity in western-diet fed mouse expressing LDL-receptor (-/-) assessed as decrease in triglyceride level at 1 mg/kg qd for a week administered via gavage by FPLC analysis; type: functional; conditions: po
Mus musculus [10] = test: Antidyslipidemic activity in western-diet fed mouse expressing LDL-receptor (-/-) assessed as decrease in triglyceride level at 3 mg/kg qd for a week administered via gavage […]; type: functional; conditions: po; procedure, shortened: as §3
[11] = target: T1, Mineralocorticoid receptor (Homo sapiens, UniProt P08235); test: Agonist activity at mineralocorticoid receptor (unknown origin) expressed in HEK293 cells assessed as transcriptional activation; type: cell-based
T1 sequence (P08235 whole entry): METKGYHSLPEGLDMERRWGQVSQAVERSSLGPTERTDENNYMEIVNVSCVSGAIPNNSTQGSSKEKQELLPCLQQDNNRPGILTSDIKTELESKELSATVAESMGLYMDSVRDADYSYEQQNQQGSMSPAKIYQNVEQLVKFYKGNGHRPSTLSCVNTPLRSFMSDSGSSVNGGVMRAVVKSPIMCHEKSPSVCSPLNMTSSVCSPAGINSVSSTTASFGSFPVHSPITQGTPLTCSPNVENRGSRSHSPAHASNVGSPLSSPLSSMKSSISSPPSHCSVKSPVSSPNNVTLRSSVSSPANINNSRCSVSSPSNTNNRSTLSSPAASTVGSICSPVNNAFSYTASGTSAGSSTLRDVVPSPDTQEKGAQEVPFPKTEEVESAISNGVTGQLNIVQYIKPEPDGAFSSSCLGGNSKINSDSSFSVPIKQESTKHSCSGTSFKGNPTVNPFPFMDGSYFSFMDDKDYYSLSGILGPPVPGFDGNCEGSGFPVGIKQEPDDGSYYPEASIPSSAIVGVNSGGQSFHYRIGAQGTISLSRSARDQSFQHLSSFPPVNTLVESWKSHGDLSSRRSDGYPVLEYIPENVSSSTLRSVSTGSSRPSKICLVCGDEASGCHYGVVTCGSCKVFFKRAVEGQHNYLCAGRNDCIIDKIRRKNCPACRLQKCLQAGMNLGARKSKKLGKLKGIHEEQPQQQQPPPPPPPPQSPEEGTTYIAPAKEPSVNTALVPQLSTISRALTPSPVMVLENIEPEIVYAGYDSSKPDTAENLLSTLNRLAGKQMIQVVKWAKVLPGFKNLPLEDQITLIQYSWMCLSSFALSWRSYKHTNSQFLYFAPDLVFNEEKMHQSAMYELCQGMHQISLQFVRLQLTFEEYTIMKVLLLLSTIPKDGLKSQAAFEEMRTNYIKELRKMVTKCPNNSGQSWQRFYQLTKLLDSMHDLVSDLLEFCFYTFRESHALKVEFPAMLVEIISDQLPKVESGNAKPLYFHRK

Rattus norvegicus [12] = test: Antidyslipidemic activity in ZDF rat assessed as LDL/IgHDL level at 10 mg/kg for 9 days by FPLC analysis (reference value: 17.8 mg/dL); type: functional, Zucker
[13] = Fraction unbound in rat plasma; type: ADME, cell-free
[14] = AUC (0 to 24 hrs) in beagle dog at 3 mg/kg, po by LC-MS/MS analysis; type: ADME, organism-based, Canis lupus familiaris; parameters: dose 3 mg/kg, time < 24 hr, route oral; conditions: in vivo; procedure, shortened: as §2
Rattus norvegicus [15] = test: Antidyslipidemic activity in ZDF rat assessed as VLDL level at 10 mg/kg for 9 days by FPLC analysis (reference value: 35 mg/dL); type: functional, Zucker
Mus musculus [16] = test: Antidyslipidemic activity in western-diet fed mouse expressing LDL-receptor (-/-) assessed as decrease in total cholesterol level administered once daily for a week via gavage […]; type: functional; conditions: po; procedure, shortened: as §3
Mus musculus [17] = test: Antidyslipidemic activity in western-diet fed mouse expressing LDL-receptor (-/-) assessed as decrease in very-low density lipoprotein level at 1 mg/kg qd for a week administered via gavage by FPLC analysis; type: functional; conditions: po; procedure, shortened: as §4
Rattus norvegicus [18] = test: Antidyslipidemic activity in ZDF rat assessed as VLDL level at 10 mg/kg cotreated with 0.3 mg/kg rosiglitazone for 9 days by FPLC analysis (reference value: 35 mg/dL); type: functional, Zucker
[19] = Terminal half life in cynomolgus monkey at 0.91 mg/kg, iv by LC-MS/MS analysis; type: ADME, organism-based, Macaca fascicularis; conditions: in vivo, read-out: beta t1/2 (converted); procedure, shortened: as §1
[20] = Cmax in beagle dog at 3 mg/kg, po by LC-MS/MS analysis; type: ADME, organism-based, Canis lupus familiaris; parameters: dose 3 mg/kg, route oral; conditions: in vivo; procedure, shortened: as §2
[21] = AUC (0 to 24 hrs) in cynomolgus monkey at 0.91 mg/kg, iv by LC-MS/MS analysis; type: ADME, organism-based, Macaca fascicularis; parameters: dose 0.91 mg/kg, time < 24 hr, route intravenous; conditions: in vivo; procedure, shortened: as §2

Cn1cc(C(=O)O)c2ccc(N3CCC(OCc4c(-c5c(Cl)cccc5Cl)noc4C4CC4)CC3)cc21 [TERN-101]
C0 [1]: 2530 ng/mL | Cmax [2]: 130 ng/mL | inhibition in vivo at 30 mg/kg (Mus musculus [3]): 83% | half-life [4]: 7 h | AUC(0-t) at 24 h [5]: 1780 ng·h/mL | Activity (Rattus norvegicus [6]): 74.4 mg/dL | inhibition in vivo at 1 mg/kg (Mus musculus [7]): 1% | inhibition in vivo at 30 mg/kg (Mus musculus [8]): 83% | inhibition in vivo at 1 mg/kg (Mus musculus [9]): 25% | inhibition in vivo at 3 mg/kg (Mus musculus [10]): 46% | EC50 [11]: > 10 µM | Activity (Rattus norvegicus [12]): 12.5 mg/dL | fraction unbound [13]: 0.02 | AUC(0-t) at 24 h [14]: 4690 ng·h/mL | Activity (Rattus norvegicus [15]): 18.2 mg/dL | ED50 (Mus musculus [16]): 2 mg/kg | inhibition in vivo at 1 mg/kg (Mus musculus [17]): 59% | Activity (Rattus norvegicus [18]): 8.5 mg/dL | half-life [19]: 5 h | Cmax [20]: 1240 ng/mL | AUC(0-t) at 24 h [21]: 2300 ng·h/mL
